From ChEMBL document CHEMBL1154978, “Sesquiterpenes from Maytenus jelskii as potential cancer chemopreventive agents” (J Nat Prod, 2010) come the findings set out here.

The subject of series [1] is Raji. In words: Inhibition of TPA-induced EBV early antigen activation in human Raji cells at 1000 molar ratio after 48 hrs relative to TPA by indirect immunofluorescence technique. It counts as cell-based. Further details: scale not given: the % may be the effect or the level left. The conditions noted are these: human gammaherpesvirus 4.
Series [2] concerns Raji. In words: Inhibition of TPA-induced EBV early antigen activation in human Raji cells at 500 molar ratio after 48 hrs relative to TPA by indirect immunofluorescence technique. The class given is cell-based. Further details: scale not given: the % may be the effect or the level left. The following applies: human gammaherpesvirus 4.
For series [3], the system named is Raji. The series can be described thus: Inhibition of TPA-induced EBV early antigen activation in human Raji cells at 100 molar ratio after 48 hrs relative to TPA by indirect immunofluorescence technique. The class given is cell-based. Further details: scale not given: the % may be the effect or the level left. The following applies: human gammaherpesvirus 4.
Series [4] concerns Raji. The series can be described thus: Inhibition of TPA-induced EBV early antigen activation in human Raji cells at 10 molar ratio after 48 hrs relative to TPA by indirect immunofluorescence technique. Further details: scale not given: the % may be the effect or the level left. The class given is cell-based. The conditions noted are these: human gammaherpesvirus 4.
In series [5] the test system is Raji. In words: Cytotoxicity against human Raji cells carrying EBV genome by trypan blue staining method. The class given is cell-based. On the set-up: concentration or dose not given beside the values. In outline: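 Raji cells grown in RPMI-1640 with 10% FBS and exposed for 48 h at 37 °C to n-butyric acid (4 mmol), TPA (32 pmol) and test compound in DMSO. Viability of treated cells was read by Trypan Blue staining.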

In series [6] the test system is Mus musculus. The series can be described thus: Inhibition of DMBA-induced/TPA-promoted carcinogenesis in ICR mouse assessed as reduction in number of skin papillomas per mouse at 85 nmol administered 1 hr before TPA treatment measured after 20 weeks. The class given is functional, organism-based. In outline:
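Female SPF ICR mice, 6 weeks old, 15 per group, with shaved backs. Initiation was a single topical dose of DMBA (100 µg, 390 nmol) in 0.1 mL acetone. From one week later, TPA (1 µg, 1.7 nmol) in acetone was applied twice weekly. Compound (85 nmol in 0.1 mL acetone) was applied topically 1 h before each TPA dose. Papillomas per mouse were recorded weekly for 20 weeks.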

Series [7] deals with Mus musculus. In words: Inhibition of DMBA-induced/TPA-promoted carcinogenesis in ICR mouse assessed as reduction of papilloma-bearing mice at 85 nmol administered 1 hr before TPA treatment measured after 10 weeks.
Series [8] concerns Mus musculus. In words: Inhibition of DMBA-induced/TPA-promoted carcinogenesis in ICR mouse assessed as reduction of papilloma-bearing mice at 85 nmol administered 1 hr before TPA treatment measured after 15 weeks.
In series [9] the test system is Mus musculus. In words: Inhibition of DMBA-induced/TPA-promoted carcinogenesis in ICR mouse assessed as reduction of papilloma-bearing mice at 85 nmol administered 1 hr before TPA treatment measured after 20 weeks.

Activity calls are given as the source filed them. The calls are words filed in the database; no cut-off is given here.

On to `CC(=O)O[C@H]1[C@H](OC(=O)c2ccccc2)[C@@]2(C)[C@@H](OC(=O)/C=C/c3ccccc3)C[C@@H]3C[C@]2(OC3(C)C)[C@@](C)(O)[C@H]1OC(C)=O`, for which the Activity in the series on Raji [1] is 11.8%; in the series with Raji [2] it was 53.2%; in the series on Raji [3], 86.3%; in the series with Raji [4], 100%; in the series with Raji [5], 60%.
For the molecule `CC(=O)O[C@H]1[C@H](OC(=O)c2ccccc2)[C@@]2(C)[C@@H](OC(=O)/C=C/c3ccccc3)C[C@@H]3[C@@H](OC(C)=O)[C@]2(OC3(C)C)[C@@](C)(O)[C@H]1OC(C)=O`, the Activity in the series on Raji [1] came to 8.9%; with Raji [2], 39.6%; with Raji [3], 87.4%; in the series on Raji [4], 100%; with Raji [5], 60%.
On the same counts, the results for `CC(=O)O[C@H]1[C@H](OC(=O)c2ccccc2)[C@@]2(C)[C@@H](OC(=O)/C=C/c3ccccc3)C[C@@H]3C[C@]2(OC3(C)C)[C@@](C)(O)[C@H]1O` are 10.9%, 52%, 86.2%, 100% and 60%.
The matching figures for `CC(=O)O[C@H]1[C@H](OC(=O)c2ccccc2)[C@@]2(C)[C@@H](OC(=O)/C=C/c3ccccc3)C[C@@H]3[C@@H](O)[C@]2(OC3(C)C)[C@@](C)(O)[C@H]1O`: 5.3%, 35.2%, 85.2%, 100% and 60%.
For `CC1=C(/C=C/C(C)=C/C=C/C(C)=C/C=C/C=C(C)/C=C/C=C(C)/C=C/C2=C(C)CCCC2(C)C)C(C)(C)CCC1` [BETA CAROTENE], the Activity in the series with Raji [1] was 8.6%; with Raji [2] it was 33.3%; in the series on Raji [4] it was 100%; in the series on Raji [5] it was 70%.
Regarding `CC(=O)O[C@H]1[C@H](OC(=O)c2ccccc2)[C@@]2(C)[C@@H](OC(=O)c3ccccc3)C[C@@H]3[C@@H](OC(C)=O)[C@]2(OC3(C)C)[C@@](C)(O)[C@H]1O` [2BETA,3BETA,4BETA,TRIHYDROXYCELARBICO], the Activity was 0% in the series with Raji [1]; 33.2% in the series on Raji [2]; 77.5% in the series with Raji [3]; 98.6% in the series with Raji [4]; 60% in the series with Raji [5]. In addition, in the series with Mus musculus [6], the outcome was Active. The figures for the Papilloma-bearing mice % in the series on Mus musculus [7], in the series on Mus musculus [8] and in the series on Mus musculus [9] were 20%, 53.3% and 90%, respectively.
For `CC(=O)O[C@H]1[C@H](OC(=O)c2ccccc2)[C@@]2(C)[C@@H](OC(=O)c3ccccc3)C[C@@H]3[C@@H](OC(=O)c4ccccc4)[C@]2(OC3(C)C)[C@@](C)(O)[C@H]1O`, the Activity in the series on Raji [1] is 13.7%; in the series on Raji [2], 54.2%; in the series with Raji [3], 87.1%; with Raji [4], 100%; in the series on Raji [5] it was 60%.
On the same counts, the results for `CC(=O)O[C@H]1[C@H](OC(=O)c2ccccc2)[C@@]2(C)[C@@H](OC(=O)/C=C/c3ccccc3)C[C@@H]3[C@@H](O)[C@]2(OC3(C)C)[C@@](C)(O)[C@H]1OC(C)=O` are 10.1%, 51.3%, 85.2%, 100% and 60%.
On the same counts, the results for `CC(=O)O[C@H]1[C@H](OC(=O)c2ccccc2)[C@@]2(C)[C@@H](OC(=O)/C=C/c3ccccc3)C[C@@H]3[C@@H](OC(C)=O)[C@]2(OC3(C)C)[C@@](C)(O)[C@H]1O` are 9.3%, 50.1%, 84.3%, 100% and 60%.
As to `CC(=O)O[C@H]1[C@H](OC(=O)c2ccccc2)[C@@]2(C)[C@@H](OC(=O)c3ccccc3)C[C@@H]3[C@@H](OC(C)=O)[C@]2(OC3(C)C)[C@@](C)(O)[C@H]1OC(=O)c1cccnc1`, the Activity with Raji [1] was 7.5%; with Raji [2], 36.6%; in the series on Raji [3] it was 87.6%; in the series with Raji [4] it was 100%; in the series on Raji [5], 60%.
